Data published in the EternaBench riboswitch data.

System: MS2 coat protein
Experiment: apparent Kd, MS2 coat protein; higher = weaker binding; RNA-MaP array
Outline: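 The designed RNAs, transcribed from sequenced DNA templates on an Illumina sequencing chip, were incubated with fluorescently labeled MS2 coat protein at room temperature. Protein ranged from 1.5 nM to 3 μM, with 0.8–1.5 h incubation at the lowest and 10–20 min at the highest concentrations, in Tris-HCl pH 7.5 buffer with KCl, MgCl2, BSA, DTT, tRNA and Tween20, with or without input ligand. The median of per-cluster binding-curve fits gives the apparent Kd, and designs measured on fewer than 10 clusters were excluded.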

[1] = designed as: ON switch for theophylline, no ligand
[2] = ligand present: theophylline, designed as: ON switch for theophylline
[3] = designed as: ON switch for flavin mononucleotide, no ligand
[4] = ligand present: flavin mononucleotide, designed as: ON switch for flavin mononucleotide
[5] = designed as: OFF switch for flavin mononucleotide, no ligand
[6] = ligand present: flavin mononucleotide, designed as: OFF switch for flavin mononucleotide
[7] = designed as: ON switch for tryptophan, no ligand
[8] = ligand present: tryptophan, designed as: ON switch for tryptophan
[9] = designed as: OFF switch for theophylline, no ligand
[10] = ligand present: theophylline, designed as: OFF switch for theophylline

Sequence	apparent Kd [5] [nM]	apparent Kd [6] [nM]	other results
CAUGAUAAGUUGGAUACCAGCAUAUGGAACAACAUGAGGAUCACCCAUGUCAAAUGACAUUGCCCUUGGCAGCCACCUACUGUCA			apparent Kd [1]: 20.3 nM; apparent Kd [2]: 11.1 nM
CAUUAAACAGCAGGAUAUACUAGUGUGAUACUGGUAGAAGGGCUCCUCACCCACAUGAGGAUCACCCAUGUGACAUCUACCUUA			apparent Kd [3]: 314 nM; apparent Kd [4]: 146 nM
CCAAGAGUACUAGGAUAUUCCGGCCACGCACAUGAGGAUCACCCAUGUGAGACUCUCAGACGGUCGAAGAAGGAGUUGCAGGCU	34.8	30.9	
CCAAGCAUAAUAGAUACCAGUCGUAUACCUCCAACAUGAGGAUCACCCAUGUGCUCAGUUGACCCUUGGCAGCUAUGCCUAUAGA			apparent Kd [1]: 39.6 nM; apparent Kd [2]: 25.8 nM
CCGCCCUACCGCGAUACCAGUACGGCAGUUAACAUGAGGAUCACCCAUGUGCAAACAUAAUACCCUUGGCAGCGCCUGAAUCCAU			apparent Kd [1]: 17.7 nM; apparent Kd [2]: 17.3 nM
CCGGUCCACUAGGAUAUGCGGAGUGUAUAUCACGCAGAAGGAGUCACAUGAGGAUCACCCAUGUGCGUGGGUUG	9.4	9.16	
CCGUGGCAUCAACAGGAUAUGCUAUCAAAGACAUGAGGAUCACCCAUGUGGGUAUAUUACUUCCGGCAGAAGGGUUUAAGGGUUAC			apparent Kd [3]: 36.6 nM; apparent Kd [4]: 28.9 nM
CCUGUAGACCCGACAUGAGGAUCACCCAUGUGUAGUUAUGGUAGAAGGUCGUACUGAACACACUCGAAGGAUAUACCCUUAUAC			apparent Kd [3]: 13.9 nM; apparent Kd [4]: 13.3 nM
CGAACGGGCCACACUACAUGAGGAUCACCCAUGUUCGAAGAUAGAAGGUGUAGCUGGCCUCGUUACAAGGAUAUAUCUUAUACC	29.2	27.4	
CGACGUCACGUGAGGAUAUGAUUGCUGCAAAUCAGUCAGAAGGCACAUGAGGAUCACCCAUGUCACCAAUACGA	7.15	10.3	
CGACUGAAUAGGCAGUACACAUGAGGAUCACCCAUGUUAGCAAGAAGGCAAGAGCCAGCGGAGCUUGAGGAUAUUGAAGAUCUC			apparent Kd [3]: 27.2 nM; apparent Kd [4]: 27.4 nM
CGCCCAGUUACGGCCGCCACUUCGAUGGCAAAUGUCGAGCCUCCACAUGAGGAUCACCCAUGUCGAAGGACCGGGUACUGCUUGC			apparent Kd [7]: 31.9 nM; apparent Kd [8]: 110 nM
CGCUACAUGAGGAUCACCCAUGUUACUCCGCGAGGACCGGUACGGCCGCCACUCGGCAGUUUGCGCCGCCGGAGGCACUCUUCAG			apparent Kd [7]: 27 nM; apparent Kd [8]: 33.1 nM
CGGGCGAAGCCUUUCACAUGAGGAUCACCCAUGUCUAAUACGAAGGAUAUCCUCGCCGGAGCUAAGGAGAAGGUCGACAUAGUU	18.9	19.2	
CGUGUACAUGAGGAUCACCCAUGUUAGGAUAUCUUACCAAAGUCGAGGUGACUCCGGGAGAGAAGGAACUGGCA	78.6	79.1	
CUAACCACAAUAGGAUAUCGGGCUCGUUUCAUUGCUGCAAAACAUGAGGAUCACCCAUGUCCGUCCGAGAAGGAUUGUAAGAAU			apparent Kd [3]: 92.1 nM; apparent Kd [4]: 14.8 nM
CUAGGUCAGCUAGGAUAUACUUCUUGCAUGGAUGUAGAAGGAGCGAUAAGAUCUACAUGAGGAUCACCCAUGUUACUUAGGGUG	290	131	
CUCCCACUAUCUGAUACCAGAGGAUAAACGUAGACUGGGAACAUGAGGAUCACCCAUGUCCUCCCUUGGCAGCAGGACUUAUCUC			apparent Kd [9]: 21.9 nM; apparent Kd [10]: 38.3 nM
CUCGUCAACUCGGCCGCCACUGACGUGUGGUCAGGCCUGUAGAAACACAUGAGGAUCACCCAUGUCAGGACCGGGAGCUUUAUUA			apparent Kd (designed as: OFF switch for tryptophan, no ligand): 46.9 nM; apparent Kd (ligand present: tryptophan, designed as: OFF switch for tryptophan): 58.2 nM
CUCUAUCAGCAAGGAUAUGGGAGGUGUCGAGUUCCAGAAGGUGCACAUGAGACAUGAGGAUCACCCAUGUUGUGUAGUCCUCGA	10.8	26.5	
GAAAAUUCCUAGAAGGCGGAUUAUACUUGGUUGAACAUGAGGAUCACCCAUGUAUCUGGCAAACCCGAGGAUAUAGAUUUUCCA			apparent Kd [3]: 56.2 nM; apparent Kd [4]: 31.2 nM
GAAGCUCGCGAUGAUACCAGCUCGACUGAUAACAUGAGGAUCACCCAUGUUGUGCGCCCUAGCCCUUGGCAGCAUGACAUAUUCG			apparent Kd [1]: 110 nM; apparent Kd [2]: 71.1 nM
GACAUGAGGAUCACCCAUGUUUCGGUUACAUUGUAAUCAUGAUAGGAUAUCUCUGCUGUGGUGAGAGAGAAGGAUCGUCUGCUU			apparent Kd [3]: 13 nM; apparent Kd [4]: 10.6 nM
GACGAAUCGGCAGGAUAUCUAGAUGAGCCAGAAUGUAAUUGAGUUGACAUGAGGAUCACCCAUGUAGAGAAGGGCCCAUCCAUU	12.1	20.7	
GACUACCAGGAAGGAUAUGCCUAUAACUGAAAGACAUGAGGAUCACCCAUGUAUUGGGCGAACCUGCAGAAGGUCCGACUAGAC	40.6	41.2	
GAUAACAUGAGGAUCACCCAUGUGGCGUCGCGAGGACCGGUACGGCCGCCACUCGGCAGUUCAACUCGAAUAUAGUGAUCGAAGU			apparent Kd [7]: 138 nM; apparent Kd [8]: 87.5 nM
GAUAAGGAAGGAUAUACAAAGGAACAAAUACACAUUCUAAAACAUGAGGAUCACCCAUGUAGAAGGACCAACAA	6.97	6.83	

Sequence	apparent Kd [5] [nM]	apparent Kd [6] [nM]	other results
GAUCGCAUCGUGAGGAUAUGAAAUGCCACUCAAAUACAGAAGGCACAUGAGGAUCACCCAUGUCUAGACAAGAG	25.9	64.9	
GAUGGAAUAAGAGAUACCAGACACAAUUUAGCAUGUAUAUACAUGAGGAUCACCCAUGUAGUCCCUUGGCAGCUCUGGUUAGUGU			apparent Kd [9]: 26.5 nM; apparent Kd [10]: 26.7 nM
GCAAAGUAAGAAGGAUAUGCGUCCGGUGAACAACAACGCGAUCGAACAUGAGGAUCACCCAUGUCGCAGAAGGUCUGAGAAUUC	27.4	40.3	
GCACGACAUGAGGAUCACCCAUGUGAGGAUAUACUACAUCAGGAACACGCUAUGCACGGUAGAAGGCACGGGAG	16.4	15.6	
GCAGUAAGAGAGGAUAUGAUGGACGCAAGGGCGUCAGAAGGCUCUACAUGAGGAUCACCCAUGUGAAGUUCAUA	6.12	6.52	
GCAUACAGCAAGAAGGUGGCAUCGACUAUGGCCCAAGGAUAUUGCGGUACUACAUGAGGAUCACCCAUGUGUUCAUGAUUAUAG			apparent Kd [3]: 35.5 nM; apparent Kd [4]: 30.2 nM
GCAUUACAUGAGGAUCACCCAUGUCUAGAUACCAGAUUUGUUUGAAUCCCUUGGCAGCUAGUGGACCACCGUACACGACAUACUA			apparent Kd [1]: 45.1 nM; apparent Kd [2]: 24.9 nM
GCCAGUGUCUAGGAUAUCACGCCGCGUUGCAGGUGAGAAGGAGACACAUGAGGAUCACCCAUGUGUCCGAUAGG	7.12	9.49	
GCCCAUUAAGACAUGAGGAUCACCCAUGUCACCGGGUAUGCCAGAAGGCUCUUAUAGAAGUAACGAGAGGAUAUGGGUGCUACU			apparent Kd [3]: 23.3 nM; apparent Kd [4]: 13.8 nM
GCGGGUUACCCAGAAUGAGAAACAUGAGGAUCACCCAUGUAGAAGGAUAUAGAGUCUUGGUCUGCCUAGAAGGUCUAUAAUUGA	20.5	19.9	
GCUCGUUGCAUGGAUACCAGUUGAUAGGCCGCCUCCGGAUACAUGAGGAUCACCCAUGUCAACCCUUGGCAGCCACCCAAUAGGG			apparent Kd [9]: 9.36 nM; apparent Kd [10]: 18.1 nM
GGAAGUGUCUAGGAUAUCCUUCGAUCUAUGGCAGGAGAAGGAGAUACAUGAGGAUCACCCAUGUAGGUACGGGC	7.1	6.75	
GGAAUGUAAGGAUAUACCCGUAAGGUAGGGAUCGCAUCGGCGUAGAAGGUACAUGAGGAUCACCCAUGUUCAGC	7.78	7.97	
GGAUCGCGAGGAUAUACAUGAGGAUCACCCAUGUUUACUCACACAUUUUUAUUCUUCCGUAGAAGGCGCGCAAG	5.52	5.4	
GGGUGACAUGAGGAUCACCCAUGUCAGGAUAUGGACUCGAAAUUAGGUAUGAAUCACGCCAGAAGGGACCGGGC	55	44	
GGUCCGACAACAGGAUAUGUCAUACGCUAAUGAACAGAAGGGUUACAUGAGGAUCACCCAUGUGCUUACACAUGCUCCGGAGCA			apparent Kd [3]: 10.8 nM; apparent Kd [4]: 17.1 nM
GGUGACCCUGUUCCACAUGAGGAUCACCCAUGUUACCACUAUUAGGAUAUGCUUACAUGUACACUGCAGAAGGAAUAGGUAAGA	103	442	
GUACGGUGAGGAUAUCGUUAAGAUGUGGACAGGCCUACAUACGAGAAGGCACAUGAGGAUCACCCAUGUUCAUA	21.5	18.8	
GUGCUGAAUACGUAGGAUAUAGUGUGUGCGACAUGAGGAUCACCCAUGUAAAUUGCCCAUCAGAGCUAGAAGGACGAAUCUUCGUG			apparent Kd [3]: 15.5 nM; apparent Kd [4]: 8.78 nM
UAAAUUCGAGGAUAUACGAGCCUCUUGAGCUGCCACGAAGCACAUGAGGAUCACCCAUGUAGAAGGCGACGGAU	12.2	19.9	
UAACAUGAGGAUCACCCAUGUACGAAGAGGGAAAGAAAAGUCAAGGAUAUGCGGAUUUAACUAGCGCAGAAGGUGAUCUAAGUU			apparent Kd [3]: 230 nM; apparent Kd [4]: 114 nM
UAAGCACAUGAGGAUCACCCAUGUGAGGAUAUGAGUGUCGGUCGAGAAGAGCGUCCAAUCAGAAGGCACAGGAU	12.9	11.6	
UAAGCGUUAGGAUAUACAAAACGAAGAAAGUGAUUCAGAAUACAUGAGGAUCACCCAUGUAGAAGGAACGGGUA	17.7	24.2	
UAAUAUGGAGGAUAUAAAGUCGAAGACAUGAGGAUCACCCAUGUCCUUGGUUGAAAGAGGUUAGAAGGCCAUAGUA	9.47	9.66	
UACUUCACGAUACAGGAUAUACGUAAGUUCACAUGAGGAUCACCCAUGUUAGCACACCAACUCAUGUAGAAGGGUAUCCCUAUAUA			apparent Kd [3]: 30.4 nM; apparent Kd [4]: 13.1 nM
UAGAAGAACAUGCGGGCUCCGGACGGUGAUACCAGAUCGAAAAGGAUCCCUUGGCAGCACUGCACAUGAGGAUCACCCAUGUGCA			apparent Kd [9]: 9.2 nM; apparent Kd [10]: 15.8 nM
UAGGUACAUGAGGAUCACCCAUGUCCUAUUACUACAGGAUAUAGCGUGCCUAGAUGGGUGCUAGAAGGGUAGAUCU			apparent Kd [3]: 20.7 nM; apparent Kd [4]: 9.13 nM
